# In PubChem BioAssay:
# Active and inactive are the calls of the source.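 Rule for the calls, unless noted: active = viability at or under a set limit in both replicates, limit being median viability minus 3 SD (cut at about 48% in these data, passing the limit was not always enough); inconclusive = at or under the limit in just one replicate; inactive = at or above the limit in both replicates.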
# How the values were obtained:
# [1] = Her2 expression decrease, cell viability multiplex – SKBR3 breast tumor cells, AlphaScreen, ATP viability, primary screen (AID 461;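 active = Her2 level under about 52% in both replicate screens, with viability over 70% of control, limit read from the data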;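 for Her2 level: lower value means less Her2 protein in the cells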;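 for viability: percent of carrier control wells set as 100% viability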); conditions: SKBR3 Her2 protein level, 18-24 h, measured here: SKBR3 viability, ATP luminescence, at 10 µM
# [2] = target: Receptor tyrosine-protein kinase erbB-2 (Homo sapiens) (UniProt P04626); test: as above; conditions: 18-24 h, at 10 µM, stronger effect = lower value
# Sequence of Receptor tyrosine-protein kinase erbB-2 (Homo sapiens) (P04626 whole entry, looked up): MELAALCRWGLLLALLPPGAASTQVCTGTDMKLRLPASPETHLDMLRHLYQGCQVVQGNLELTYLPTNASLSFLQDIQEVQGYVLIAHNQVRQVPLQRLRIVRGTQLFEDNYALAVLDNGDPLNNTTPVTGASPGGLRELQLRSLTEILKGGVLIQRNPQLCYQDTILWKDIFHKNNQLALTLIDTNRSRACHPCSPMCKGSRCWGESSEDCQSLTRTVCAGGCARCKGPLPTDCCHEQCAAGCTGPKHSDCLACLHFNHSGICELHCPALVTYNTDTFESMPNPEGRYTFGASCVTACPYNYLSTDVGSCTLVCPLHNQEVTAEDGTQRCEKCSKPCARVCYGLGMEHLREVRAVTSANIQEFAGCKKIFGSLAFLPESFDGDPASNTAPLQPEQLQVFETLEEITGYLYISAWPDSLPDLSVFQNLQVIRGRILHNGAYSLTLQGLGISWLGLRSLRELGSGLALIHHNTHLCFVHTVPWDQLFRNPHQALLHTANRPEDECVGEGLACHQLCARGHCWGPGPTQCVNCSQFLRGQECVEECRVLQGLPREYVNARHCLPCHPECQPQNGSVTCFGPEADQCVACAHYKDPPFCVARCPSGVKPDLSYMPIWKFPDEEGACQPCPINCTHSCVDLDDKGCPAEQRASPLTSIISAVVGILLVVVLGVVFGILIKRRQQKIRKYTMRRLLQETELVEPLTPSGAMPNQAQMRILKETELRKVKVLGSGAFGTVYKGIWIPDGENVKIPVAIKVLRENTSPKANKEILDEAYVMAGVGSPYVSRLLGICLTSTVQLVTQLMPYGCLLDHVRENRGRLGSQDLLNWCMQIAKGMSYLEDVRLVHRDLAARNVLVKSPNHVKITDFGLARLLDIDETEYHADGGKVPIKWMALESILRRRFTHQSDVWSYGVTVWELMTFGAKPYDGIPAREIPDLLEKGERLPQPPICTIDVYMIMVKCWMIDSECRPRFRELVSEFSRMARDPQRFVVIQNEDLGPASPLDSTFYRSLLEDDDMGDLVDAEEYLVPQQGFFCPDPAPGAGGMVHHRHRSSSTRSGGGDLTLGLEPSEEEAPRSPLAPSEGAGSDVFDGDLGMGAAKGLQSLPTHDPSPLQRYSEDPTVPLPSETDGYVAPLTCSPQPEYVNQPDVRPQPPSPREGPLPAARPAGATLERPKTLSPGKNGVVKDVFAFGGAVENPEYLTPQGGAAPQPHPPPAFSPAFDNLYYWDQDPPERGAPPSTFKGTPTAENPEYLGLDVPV
# [3] = reduced viability of SK-BR-3 breast cancer cells – cell-based, 24 h, human, pilot screen (AID 572;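 active = viability at or below 10% of carrier control in both of two separate runs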;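 note: compound exposure lasted between 18 and 24 h rather than exactly 24 h; 100% = carrier-treated control wells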); conditions: SK-BR-3 viability, CellTiter-Glo luminescence, at 10 µM, stronger effect = lower value
# [4] = HUVEC growth inhibition – cell-based, human, primary screen (AID 575;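 active = viability at or below 30% in both replicate assays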;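 note: 100% = median of untreated cell wells with 0.1% DMSO on each plate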); conditions: HUVEC proliferation, CellTiter-Glo luminescence, 72 h; at 10 µM; stronger effect = lower value
# Procedure, shortened: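 Test system – primary HUVEC, no more than 12 passages · Dosing – one dose, 10 µM final, 0.1% DMSO · Times – 72 h treatment at 37 °C · Measured by – ATP-based CellTiter-Glo luminescent read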
# [5] = H69AR cell proliferation blockers – human, duplicate replicates, primary screen (AID 580); conditions: H69AR lung tumor cells viability, ATP luminescence, 72 h; at 10 µM; stronger effect = lower value;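 note: 100% = mean luminescence of untreated wells and 0% = no signal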
# [6] = MRP1 drug-resistance reversers in H69AR cells – cell-based, doxorubicin co-treatment, pilot screen (AID 601;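 active = viability loss from added drug above about 55%, and viability with drug at most 40%, in both replicates, limit read from the data, passing the limit was not always enough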); conditions: CellTiter-Glo, 72 h, at 10 µM; for differential viability (reversal): stronger effect = higher value
# [7] = yeast transport mutant growth inhibition pilot in 384-well plates, post-Golgi transport modulator project (AID 636; in the data active = inhibition above about 31%); conditions: absorbance 615 nm, about 18 h, stronger effect = higher value
# [8] = growth suppression of yeast trafficking mutant, preliminary HTS, modulators of trafficking downstream of Golgi apparatus project, 1536-format plate, OD 615 nm (AID 637; in the data active = inhibition above about 30%); conditions: yeast transport mutant growth, absorbance 615 nm, 18 h; stronger effect = higher value
# [9] = H69AR cells + 2 uM doxorubicin, measured here: viability with 2 uM doxorubicin, stronger effect = lower value
# [10] = H69AR cells, compound alone cytotoxicity
Compound,viability [1] [%],Her2 level [2],viability [3],viability [4],viability [5],differential viability (reversal) ([6]; H69AR cells + 2 uM doxorubicin),"viability [6, 9] [%]","viability [6, 10] [%]",inhibition [7],inhibition [8]
CCC(=O)N1CCCc2cc(S(=O)(=O)N3CCCc4ccccc43)ccc21,89.5,76.5% (inactive),89.5% (inactive),87.2% (inactive),77.6% (inactive),-3.92% (inactive),81.5,77.6,-2.76% (inactive),-2.1% (inactive)
CC(C)=CC(=O)Nc1ccc(Br)cc1,77.5,104% (inactive),77.5% (inactive),107% (inactive),98.2% (inactive),6.66% (inactive),91.5,98.2,1.45% (inactive),-9.35% (inactive)
CC(NCc1ccco1)C(=O)N1CCc2ccccc2C1 (stereo not given),108,108% (inactive),108% (inactive),109% (inactive),92.9% (inactive),5.48% (inactive),87.4,92.9,1.92% (inactive),-2.06% (inactive)
Cc1ccc(C(=O)CC2(O)C(=O)N(CN3CCOCC3)c3ccccc32)cc1 (stereo not given),100,90.5% (inactive),100% (inactive),85.9% (inactive),94.6% (inactive),-5.11% (inactive),99.7,94.6,-3.55% (inactive),-4.83% (inactive)
CCOC(=O)c1c(C)[nH]c(C(=O)Cn2c(=O)oc3ccccc32)c1C,102,93.5% (inactive),102% (inactive),108% (inactive),89.5% (inactive),2.91% (inactive),86.6,89.5,-3.97% (inactive),0.33% (inactive)
Cc1ccc(Cc2c(C)nc3c(C(=O)O)cnn3c2C)cc1,93.5,114% (inactive),93.5% (inactive),85.5% (inactive),91.9% (inactive),-10.4% (inactive),102,91.9,-4.34% (inactive),-5.17% (inactive)
COC(=O)c1ccccc1S(=O)(=O)N(CCCN1CCOCC1)Cc1cccs1,111,110% (inactive),111% (inactive),91.8% (inactive),89.2% (inactive),-0.97% (inactive),90.2,89.2,-1.45% (inactive),5.4% (inactive)
COc1ccc(/C(O)=C2/C(=O)C(=O)N(CCN(C)C)C2c2ccccn2)cc1OC (stereo not given),92.5,91.5% (inactive),92.5% (inactive),103% (inactive),91.5% (inactive),3.17% (inactive),88.3,91.5,-4.19% (inactive),-6.19% (inactive)
COc1ccc(C2/C(=C(/O)c3ccccc3)C(=O)C(=O)N2C)cc1 (stereo not given),102,83.5% (inactive),102% (inactive),107% (inactive),101% (inactive),3% (inactive),98.1,101,-7.84% (inactive),1.97% (inactive)
CCOC(=O)C1=C(C)N=c2s/c(=C\c3cccn3C)c(=O)n2C1c1cccc(OC)c1OC (stereo not given),89,87% (inactive),89% (inactive),75.7% (inactive),87.4% (inactive),-1.62% (inactive),89,87.4,-1.56% (inactive),-2.13% (inactive)
CCN(CC)S(=O)(=O)c1ccc(NC2c3ccccc3C(=O)N2CCN2CCOCC2)cc1 (stereo not given),101,105% (inactive),101% (inactive),85.2% (inactive),87% (inactive),10.8% (inactive),76.2,87,-1.54% (inactive),-0.83% (inactive)
c1ccc2c(c1)Cn1c-2nc2ccccc21,114,95% (inactive),114% (inactive),120% (inactive),78.4% (inactive),-1.54% (inactive),79.9,78.4,-6.35% (inactive),1% (inactive)
Cc1nc2ccccc2c(=O)n1CC(=O)N1CCOCC1,120,90.5% (inactive),120% (inactive),107% (inactive),90.4% (inactive),-9.46% (inactive),99.8,90.4,0.67% (inactive),-4.35% (inactive)
Cc1cc(C)cc(NC(=O)CCNS(=O)(=O)c2ccc3c(c2)oc(=O)n3C)c1,118,112% (inactive),118% (inactive),95.8% (inactive),94.9% (inactive),-2.07% (inactive),97,94.9,-6.16% (inactive),1.75% (inactive)
CC(NS(=O)(=O)c1ccccc1)C(c1cccs1)N1CCN(C)CC1 (stereo not given),93.5,79.5% (inactive),93.5% (inactive),81.1% (inactive),94.5% (inactive),15% (inactive),79.4,94.5,-5% (inactive),-6.83% (inactive)
O=C(Cn1cnc2ccccc2c1=O)NCCC(=O)N1CCN(c2ccccc2)CC1,90.5,83.5% (inactive),90.5% (inactive),99.6% (inactive),92% (inactive),8.53% (inactive),83.5,92,-3.25% (inactive),-0.98% (inactive)
Cc1ccccc1-n1c(=O)cc(NCc2ccc3c(c2)OCO3)[nH]c1=O,94.5,89.5% (inactive),94.5% (inactive),104% (inactive),103% (inactive),2.75% (inactive),100,103,-2.57% (inactive),1.75% (inactive)
CCn1c(SCc2nc3ccccc3c(=O)[nH]2)nnc1-c1cccnc1,84.5,98% (inactive),84.5% (inactive),104% (inactive),95.2% (inactive),4.33% (inactive),90.9,95.2,-0.13% (inactive),-0.16% (inactive)
Cc1ccc(/C(O)=C2\C(=O)C(=O)N(CCCN(C)C)C2c2ccccn2)cc1 (stereo not given),101,93% (inactive),101% (inactive),118% (inactive),104% (inactive),-4.14% (inactive),108,104,-1.84% (inactive),4.43% (inactive)
CC(C)OCCCNC(=O)c1cc2c(s1)CS(=O)(=O)C2,99,104% (inactive),99% (inactive),90.3% (inactive),94.6% (inactive),-1.46% (inactive),96.1,94.6,1.03% (inactive),-8.5% (inactive)
CCSCCNC(=O)c1cc(-n2cnnc2)ccc1Cl,138,106% (inactive),138% (inactive),108% (inactive),86.3% (inactive),0.415% (inactive),85.9,86.3,-3.47% (inactive),-1.48% (inactive)
Cc1ccc(OCCC(=O)OCC(=O)C(C)(C)C)cc1,81.5,92.5% (inactive),81.5% (inactive),94.2% (inactive),92.8% (inactive),7.79% (inactive),85,92.8,0.26% (inactive),-3.67% (inactive)
Cc1cccc(-n2ccnc2SCC(=O)Nc2cc(C)on2)c1,96,102% (inactive),96% (inactive),96.3% (inactive),99.1% (inactive),18.6% (inactive),80.4,99.1,0.79% (inactive),-4.91% (inactive)
Cc1ccc(Cn2nnc3c(=O)n(CC(=O)NCC4CCCO4)cnc32)cc1 (stereo not given),97,88.5% (inactive),97% (inactive),105% (inactive),104% (inactive),13.4% (inactive),90.4,104,-6.05% (inactive),-0.79% (inactive)
CCOc1cc(C(=O)NCc2ccncc2)cc(OCC)c1OCC,117,92% (inactive),117% (inactive),94.4% (inactive),90.7% (inactive),2.97% (inactive),87.7,90.7,-6.27% (inactive),-4.76% (inactive)
Cc1cc(C(=O)N2CCN(c3ncccn3)CC2)cs1,90,94.5% (inactive),90% (inactive),104% (inactive),102% (inactive),11.2% (inactive),90.8,102,-5.87% (inactive),-1.15% (inactive)
Cc1cnnc2c1-c1nonc1CC2,94.5,102% (inactive),94.5% (inactive),87.4% (inactive),105% (inactive),15.2% (inactive),90.1,105,-6.13% (inactive),2.74% (inactive)
O=C1CC(N2CCN(C3CCc4ccccc4C3)CC2)C(=O)N1c1ccccc1 (stereo not given),89.5,97.5% (inactive),89.5% (inactive),102% (inactive),91.6% (inactive),1.58% (inactive),90,91.6,-1.95% (inactive),3.93% (inactive)
